# PGE2 EP2 inh: inhibitors of human EP2 prostaglandin E2 receptor; P43116; C6 glioma cells expressing human EP2, cAMP TR-FRET; cells stimulated with saturating PGE2; inhibition, % at 25 µM; 260,000 compounds, 0.52% hits; AID 1422;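 active = percent inhibition above 40 after rounding to a whole number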;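 note: rat C6 glioma host cells with rolipram phosphodiesterase inhibitor present; the protocol text gives 20 µM as final concentration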
# Target sequence (P43116 whole entry, looked up): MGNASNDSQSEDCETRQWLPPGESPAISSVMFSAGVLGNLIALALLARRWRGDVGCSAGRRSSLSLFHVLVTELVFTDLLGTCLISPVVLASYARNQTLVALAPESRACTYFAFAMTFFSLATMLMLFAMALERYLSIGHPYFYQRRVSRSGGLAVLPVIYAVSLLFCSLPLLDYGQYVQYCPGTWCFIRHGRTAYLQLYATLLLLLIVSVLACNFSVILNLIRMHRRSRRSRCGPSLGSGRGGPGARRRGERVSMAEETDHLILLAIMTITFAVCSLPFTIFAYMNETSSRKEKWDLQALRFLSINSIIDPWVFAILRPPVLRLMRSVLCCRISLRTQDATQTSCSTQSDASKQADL
# NPY-Y2 PAM-ag: potentiates or activates human NPY-Y2 receptor. cells expressing NPY-Y2, potentiator/agonist read-out. AID 1359. 220,000 compounds, 0.45% hits. P49146. activation, % at 3.6 µM; in the data active = activation above about 27%;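 note: cells stimulated with NPY near EC25 plus isoproterenol at EC100; 0% = vehicle plus submaximal agonist and 100% = vehicle plus saturating agonist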
# EP2 modulator: EP2 receptor (human) modulation; EP2-expressing cells, cAMP HTRF FRET, PGE2 co-stimulation; induction, % at 25 µM; 260,000 compounds, 0.83% hits; AID 940;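 active = compounds whose cAMP rise, as percent of the full-agonist control response, exceeds 60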;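 note: rat C6 glioma line stably carrying human EP2 under a CMV promoter; the protocol text gives 20 µM as final concentration; 100% = response of wells given 1 µM PGE2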
# NPY-Y1 PAM-ag: potentiates or activates human NPY-Y1 receptor. 220,000 compounds, 0.37% hits. activation, % at 3.6 µM. NPY-Y1 expressing cells, potentiator/agonist activation. P25929. AID 1304; in the data active = activation above about 33%, passing the limit was not always enough;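 note: cells stimulated with NPY at EC10 then isoproterenol at EC100; 0% = low agonist plus stimulus and 100% = saturating agonist plus stimulus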
# NPY Y1 blocker: antagonists of human neuropeptide Y receptor Y1 | P25929 | HEK293-CNG Y1 cells, membrane potential fluorescence; NPY at EC95, then isoproterenol | inhibition, % at 3.6 µM | 200,000 compounds, 1% hits | AID 1040;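 active = inhibition above the campaign mean inhibition of all tested compounds plus 3 SD, cut at about 20% in these data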;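 note: 0% = DMSO wells given NPY plus isoproterenol and 100% = isoproterenol alone without NPY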
#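 Test system – HEK293 Y1/CNG channel cell line · Also added – NPY agonist 25 nM, then isoproterenol 1 µM plus Ro 20-1724 25 µM · Compound dosing – one concentration, 3.6 µM, in 0.4% DMSO · Schedule – compound incubation 1 h at room temperature, readout 45 min post-stimulation · Technique – fluorescence, membrane potential probe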
# NPY Y2 blocker: blocks the human neuropeptide Y Y2 receptor | P49146 | NPY-Y2 expressing cells, antagonist mode | inhibition, % at 2.7 µM | 140,000 compounds, 0.99% hits | AID 793;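 note: 0% = vehicle with agonist challenge and 100% = reference antagonist with challenge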
# NPY-Y1 ant conf: human NPY-Y1 antagonism, confirmation; shares compounds with NPY Y1 blocker; HEK293-CNG NPY-Y1, membrane potential fluorescence, cAMP; NPY challenge against isoproterenol-raised cAMP; inhibition, % at 3.6 µM; 1,200 compounds, 21% hits; AID 1254; in the data active = inhibition above about 20%;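 note: 0% = vehicle with agonist plus stimulus and 100% = stimulus alone without agonist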
# NPY-Y2 antag ct: counter-screen for NPY-Y1 antagonists: human NPY-Y2 antagonism | inhibition, % at 3.6 µM | 1,200 compounds, 28% hits | shares compounds with NPY Y1 blocker | HEK293 NPY-Y2 CNG membrane potential fluorescence; cells given NPY, then isoproterenol;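 note: 0% = DMSO with agonist challenge and 100% = reference antagonist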
# * hit, by the source's call; · = no result given; ! = not confirmed by another sample. An excerpt weighted towards active compounds, which were near 2.8% of everything screened. Cut-off read from the data, not from the text of the source, unless noted: active = inhibition above about 17%; inactive = the rest.
SMILES,PGE2 EP2 inh,NPY-Y2 PAM-ag,EP2 modulator,NPY-Y1 PAM-ag,NPY Y1 blocker,NPY Y2 blocker,NPY-Y1 ant conf,NPY-Y2 antag ct
CCC(Oc1ccc(C)c(C)c1)C(=O)O (centres undefined),3,-3,26,-6,23*,6,5,6
CCOC(=O)C1(Cc2cccc(OC)c2)CCN(Cc2cccn2-c2ccccn2)CC1,7,-30,-6,-30,29*,·,17,16
CCCc1[nH]nc2c1C(c1ccsc1)C(C#N)=C(N)O2 (centres undefined),6,-2,-55,15,40*,·,38*,22*
CN(c1ccccc1)P(=O)(N(C)c1ccccc1)N(C)c1ccccc1,5,12,33,-23,34*,·,30*,20*
O=C(CCCOc1ccc(Cl)cc1Cl)N1CCN(c2ccccn2)CC1,10,-14,-15,-28,24*,11,8,11
CCCCOC(=O)Cn1c(=N)n(CCC)c2ccccc21,13,-7,0,1,40*,7,3,5
O=C(CSc1nnc(-c2cccnc2)n1Cc1ccco1)Nc1nc(-c2ccc(F)cc2)cs1,8,-7,12,11,-3,2,·,·
O=C(O)c1ccc(C(=O)c2ccccc2)c(C(=O)O)c1,5,·,12,·,·,·,·,·
CCOC(=O)c1ccccc1NC(=O)c1ccccc1SC,11,-18,12,-46,24*,3,7,4
CCOc1cc(-c2noc(N)c2C(=O)OC)cc(OCC)c1OCC,·,-7,-5,-30,22*,7,6,4
Cc1ccc(C(=O)c2cc([N+](=O)[O-])ccc2N2CCOCC2)c(C)c1,12,-8,22,-4,34*,3,6,22*
CC1CCN(c2nc3c(c(=O)[nH]c(=O)n3C)n2Cc2ccccc2F)CC1,11,·,48,·,·,·,·,·
Cc1ccccc1NC(=O)c1sc2nc3c(c(-c4ccco4)c2c1N)CCCC3,12,-1,20,-8,24*,2,2,4
COc1ccccc1-n1c(-c2ccccc2)c[n+]2c1CCc1ccccc1-2,11,14,-15,-66,33*,·,21*!,14
N#Cc1ccccc1CN1c2cccc3cccc(c23)S1(=O)=O,11,·,18,·,·,·,·,·
OCC1(CCc2ccccc2)CCN(Cc2cc(F)ccc2-n2cccn2)CC1,16,-20,-32,-12,23*,·,14,11
N#CCSc1nc2ccccc2c(=O)n1CCC(=O)NC1CCCCC1,7,-18,13,-13,-5,0,·,·
CSc1ccc(C2c3[nH]c4ccccc4c3CCN2C(=O)c2cc(C)n(C)n2)cc1 (centres undefined),5,-26,-12,-13,27*,·,15,41*
CCCCCCCCn1c2c(c(=N)c3ccccc31)CCC2,5,-66,-18,-95,99*,·,77*,74*
O=C(Nc1ccc(C(F)(F)F)cc1Cl)c1ccc(Cn2cc(Br)cn2)o1,14,-23,27,-52,22*,8,7,8
Cc1ccccc1NC(=O)c1ccccc1NC(=O)Cc1cccc2ccccc12,6,2,30,24,3,0,·,·
CCNC(=O)CSc1nnc(-c2ccccc2)n1-c1ccc(OCC)cc1,6,-15,34,6,3,-2,·,·
CCOC(=O)c1cc(-c2cccs2)nc2c1c(C)nn2-c1ccccn1,13,-22,31,-27,62*,·,47*,22*
CC(C)CC(c1nnnn1C(C)C)N1CCN(c2cccc(Cl)c2)CC1 (centres undefined),7,-36,2,-2,37*,13,13,5
CN(C)CCCN(C(=O)/C=C/c1cccs1)c1nc2ccc(F)cc2s1,8,10,-51,-9,9,·,·,·
SMILES,PGE2 EP2 inh,NPY-Y2 PAM-ag,EP2 modulator,NPY-Y1 PAM-ag,NPY Y1 blocker,NPY Y2 blocker,NPY-Y1 ant conf,NPY-Y2 antag ct
COc1ccc(-n2nc(C(=O)N3CCCCC3)c(C)c(C#N)c2=O)cc1,14,1,31,9,5,·,·,·
O=C(O)CC(Cc1ccccc1)c1ccc2c(c1)OCO2 (centres undefined),·,-28,14,-21,23*,8,13,12
CC(C)NC(=O)c1onc(CSc2cccc3ccccc23)c1C(=O)O,18,-44,19,-13,22*,10,18,11
O=C(NC(=S)Nc1ccc(CN2CCCCC2)cc1)c1cccc(OCc2ccccc2)c1,4,-57,4,-53,42*,·,42*,53*
CCOC(=O)C1=C(N)OC2=C(C(=O)CC(C)(C)C2)C1c1ccccc1F (centres undefined),10,·,46,·,·,·,·,·
COc1ccc(NC(=O)Cn2nnc(-c3ccccc3NC(=O)c3ccncc3)n2)cc1,7,·,-18,·,·,·,·,·
CC(C)(C)c1cc(NCCCn2ccnc2)n2ncc(-c3ccc(Cl)cc3)c2n1,13,19,40,33,-4,-4,·,·
O=C(CSc1nnc(Cc2cccs2)n1CCc1ccccc1)N1CCCc2ccccc21,15,-19,-37,-18,22*,13,7,6
Cn1c(SCC(=O)NC2CCCCC2)nnc1-c1ccc(Br)cc1,9,·,18,·,·,·,·,·
O=C(O)C1CC=CCC1C(=O)NCc1cccnc1 (centres undefined),15,·,40,·,·,·,·,·
COc1ccccc1NC(=O)c1oc2ccc(C)cc2c1C,6,-17,56,-41,22*,12,7,16
CC(Nc1nc(N2CCNCC2)nc2ccccc12)c1ccccc1 (centres undefined),3,-6,12,-4,25*,·,28*,35*
COC(=O)Cn1cc(CN2CCc3nc(N4CCCC(C)C4)[nH]c(=O)c3C2)c2ccccc21 (centres undefined),2,·,-33,·,·,·,·,·
Clc1ccc(-c2nn3c(C4COc5ccccc5O4)nnc3s2)cc1 (centres undefined),4,2,19,-12,25*,11,15,13
CCCC(=O)Nc1sc(C(=O)Nc2cccc(C)c2C)c(C)c1C#N,10,·,-39,·,·,·,·,·
O=C(O)CCC/C=C\C[C@@H]1[C@@H](/C=C/[C@@H](O)COc2cccc(Cl)c2)[C@H](O)C[C@@H]1O,18,9,23,-1,0,4,·,·
CN(C)c1ccc(NC(=O)CSc2nc3ccccc3c(=O)n2C2CCCCC2)cc1,7,-5,7,16,-10,-5,·,·
CCOC(=O)c1cnc(SCCc2ccccc2)nc1N,9,-19,15,-2,21*,8,8,7
O=C(CSc1nc2ccccc2c(=O)[nH]1)c1ccc(Cl)c(Cl)c1,8,·,16,·,·,·,·,·
